Tn6 DDE FP: inhibitors of Tn6 peptide binding to human fibrin DD(E) | P02675 | Fibrin DD(E) TRITC-Tn6 fluorescence polarization displacement | inhibition, % at 8.3 µM | 0.21% of 370,000 active;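 active = inhibition above a per-campaign cutoff: mean of compounds within control limits plus 3 SD, cut at about 15% in these data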
Target sequence (P02675 whole entry, looked up): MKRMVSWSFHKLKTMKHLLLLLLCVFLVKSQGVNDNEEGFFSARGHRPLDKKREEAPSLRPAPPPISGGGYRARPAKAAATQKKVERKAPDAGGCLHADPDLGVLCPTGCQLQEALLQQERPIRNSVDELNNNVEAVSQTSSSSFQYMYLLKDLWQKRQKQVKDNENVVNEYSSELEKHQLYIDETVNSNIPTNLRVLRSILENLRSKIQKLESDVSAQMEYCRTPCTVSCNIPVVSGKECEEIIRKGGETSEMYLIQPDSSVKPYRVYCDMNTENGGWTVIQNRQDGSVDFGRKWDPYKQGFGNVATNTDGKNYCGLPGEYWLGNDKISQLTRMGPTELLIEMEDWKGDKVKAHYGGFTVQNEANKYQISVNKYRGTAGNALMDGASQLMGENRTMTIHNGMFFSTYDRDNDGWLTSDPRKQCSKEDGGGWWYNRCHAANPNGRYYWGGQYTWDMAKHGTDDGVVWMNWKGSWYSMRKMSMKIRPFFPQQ
PLCb3 inh: blocks human PLC-beta3 enzyme activity; Purified PLC-beta3, fluorogenic substrate, fluorescence; AID 720704; inhibition, % at 12.2 µM; 0.18% of 370,000 active; Q01970
DDE Tn7 FP inh: disrupts Tn7 cyclic peptide binding to fibrin D-Dimer-E complex | FP displacement of FITC-Tn7 peptide from fibrin DD(E); 0% = median of compound wells per plate | inhibition, % at 8.3 µM | 0.13% of 370,000 active;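 active = inhibition above the mean of compounds falling within the control limits plus 3 SD of them, cut at about 14% in these data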
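System: human fibrin DD(E); quantity: Fibrin-DD(E) at 2 µM final; also added: fluorescent Tn7 probe at 0.1 µM; compound dosing: single nominal test concentration of 8.3 µM per compound; schedule: 10 min preincubation, 3 h with tracer, room temperature; detection: fluorescence polarization of the labelled Tn7 tracer; repeats: one replicate per compound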
FID counter: fluorescent intercalator displacement, NS3 helicase counter-screen; inhibition, % at 7.9 µM; DNA fluorescent intercalator displacement, fluorescence; 0.17% of 290,000 active; in the data active = inhibition above about 37%;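 also: higher means more ethidium bromide displaced from hairpin DNA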
PLCg1 inh: inhibitors of human phospholipase C gamma1. P19174. purified PLC-gamma1, fluorogenic substrate, fluorescence. inhibition, % at 12.2 µM. 0.84% of 370,000 active. AID 720700; in the data active = inhibition above about 9.5%
PLCgamma1 ctr: inhibits human PLC-gamma1 in PLC-beta3 counter-screen; 3.1% of 3,300 active; inhibition, % at 12.3 µM; shares compounds with PLCg1 inh; purified PLC-gamma1, fluorogenic substrate, fluorescence; AID 743258; in the data active = inhibition above about 9.5%
PLCbeta3 conf: human PLC-beta3 inhibition, confirmation; shares compounds with PLCg1 inh; inhibition, % at 12.3 µM; purified PLC-beta3, fluorogenic substrate fluorescence; AID 743261; 1% of 3,300 active
Hits are given with their value; i = inactive; nt = no result shown. Shown are actives, neighbours in structure and some others; about 1.4% of the full set was active somewhere. Rule as the data show it, unless noted: active = inhibition above about 11%; inactive = the rest.

SMILES | Tn6 DDE FP | PLCb3 inh | DDE Tn7 FP inh | FID counter | PLCg1 inh | PLCgamma1 ctr | PLCbeta3 conf
Cn1c(=O)c2c(ncn2CCC(=O)N/N=C/c2ccccc2)n(C)c1=O | i | 10.8 | i | i | 10.8 | i | i
COc1ccc(-c2nc(N)nc(C(F)(F)F)c2-c2csc(C)n2)c(O)c1 | i | i | i | i | 11 | i | i
CC1CCN(C2(O)C(=O)Nc3ccc(Cl)cc32)CC1 (configuration not stated) | i | i | i | i | i | nt | nt
COc1ccc(C(CNC(=O)c2ccc(C)c(S(=O)(=O)N3CCCCC3)c2)N2CCCC2)cc1 (configuration not stated) | i | i | i | nt | i | nt | nt
CC(C)C[C@H](NC(=O)c1nc[nH]c1C(=O)N1CCN(C(=O)OC(C)(C)C)CC1)C(=O)OCc1ccccc1 | i | i | i | i | 10 | i | i
Cc1cc(C)nc(NCC(O)COc2ccccc2C)n1 (configuration not stated) | i | i | i | i | 12.3 | i | i
Cc1ccc(-n2nnnc2SCC(=O)c2c(N)n(CC(C)C)c(=O)n(C)c2=O)cc1 | i | i | i | i | 10.8 | i | i
Nc1ncnc2c1ncn2[C@@H]1O[C@H](COP(=O)(O)OP(=O)(O)OP(=O)(O)O)[C@@H](O)[C@H]1O | i | i | i | nt | 40 | 54 | i
O=C(NCC1CCCO1)C1CCN(S(=O)(=O)c2cc(Cl)ccc2Cl)CC1 (configuration not stated) | i | i | i | i | 12 | i | i
COc1ccc(OC)c(S(=O)(=O)N2CCC3(CC2)CC(=O)c2ccccc2O3)c1 | i | i | i | nt | i | nt | nt
O=C(CSc1nncn1-c1ccccc1)Nc1ccc(N2CCOCC2)cc1 | i | i | i | i | 9.8 | i | i
O=C(NCCCn1ccnc1)c1ccc(-c2cccc(Cl)c2Cl)o1 | i | i | i | nt | i | nt | nt
CN(Cc1nc2ccccc2[nH]1)C(=O)C1CCC(=O)N(C2CCCC2)C1 (configuration not stated) | i | i | i | i | 9.8 | i | i
Cc1ccc(CNC(=S)Nc2ccc(OC(F)F)cc2C)cc1 | i | i | i | i | i | nt | nt
COc1ccc(S(=O)(=O)N(C)CC(=O)Nc2ccc(C(N)=O)cc2)cc1OC | i | i | i | i | i | nt | nt
CCOc1ccc(S(=O)(=O)N(C)c2ccc(OCC(=O)N3CCOCC3)cc2)cc1 | i | i | i | i | 9.8 | i | i
CCN(CC)CCCn1c2c(c(SCC(=O)Nc3cc(C)cc(C)c3)nc1=O)CCC2 | i | i | i | nt | 13.0 | i | i
COCC(C)n1c(SCc2nc(N)nc(Nc3ccccc3C)n2)nc2ccccc2c1=O (configuration not stated) | i | i | i | i | 11.4 | i | i
O=C(Nc1cccc(O)c1)c1ccc(S(=O)(=O)N2CCCCCC2)cc1 | i | i | i | i | 11 | i | i
COc1ccc(C)cc1N(CC(=O)N1CCCCCC1)S(C)(=O)=O | i | i | i | i | i | nt | nt
COc1ccc(/C=C/CN2CCN(Cc3cccc(OC)c3)C(CCO)C2)cc1 (configuration not stated) | i | i | i | i | i | nt | nt
O=C(CCn1nnc(-c2cccs2)n1)NC1CCCCC1 | i | i | i | i | i | nt | nt
Nc1ncnc2c1ncn2[C@@H]1O[C@H](COS(=O)(=O)O)[C@@H](O)[C@H]1O | i | i | i | nt | i | nt | nt
Cc1ccc(S(=O)(=O)N2CCCCC2)cc1C(=O)Nc1ccc(N2CCOCC2)cc1 | i | i | i | i | 12 | i | i
O=c1[nH]n(-c2ccc(Cl)cc2)c(=O)c(Cl)c1Cl | i | i | i | i | 9.8 | i | i
SMILES | Tn6 DDE FP | PLCb3 inh | DDE Tn7 FP inh | FID counter | PLCg1 inh | PLCgamma1 ctr | PLCbeta3 conf
COc1cc(Cl)ccc1NC(=S)N(CCN1CCOCC1)C1CCN(C(C)=O)CC1 | i | i | i | i | 11.2 | i | i
CN(C)CCCN(Cc1cc2cc3c(cc2[nH]c1=O)OCO3)C(=S)Nc1cccc(Cl)c1 | i | i | i | i | i | nt | nt
COc1ccccc1S(=O)(=O)Cc1ccc(C(=O)NCc2ccc3c(c2)OCO3)o1 | i | i | i | i | i | nt | nt
CC(C)(Oc1ccc(Cl)cc1)C(=O)OCC(=O)Nc1ncc(Cl)cc1Cl | i | 12.1 | i | i | i | i | i
O=C(N/N=C/c1cccc(F)c1)c1c(O)c2c([nH]c1=O)CCCC2 | i | 12 | i | i | i | i | i
Cc1ccc(/C=C/C(=O)NCc2cccs2)cc1 | i | 13 | i | i | i | i | i
O=S1(=O)c2c(F)cccc2OC(COCc2ccccc2)CN1C1CCCC1 (configuration not stated) | i | i | i | nt | i | nt | nt
CCCCCCC1CC(CSC(=N)N)OC1=O (configuration not stated) | i | i | i | i | 10.6 | i | i
O=C(N[C@H](C(=O)N1CCC[C@H]1C(=O)NCCc1ccccc1Cl)C1CCCCC1)c1cccs1 | i | i | i | nt | 9.9 | i | i
S=C(Nc1ccccc1Cl)N1CCC(c2ccccc2)C1 (configuration not stated) | i | i | i | i | 10 | i | i
COc1ccc(NC(=O)CN(C)C(=O)C2CC(=O)N(CCc3ccc(OC)c(OC)c3)C2)cc1 (configuration not stated) | i | i | i | nt | i | nt | nt
Cc1ccc(Cl)cc1NC(=O)CCNC(=O)N1CC(=O)Nc2ccccc21 | i | i | i | i | i | nt | nt
CCOC(=O)C1CCN(C(=O)COC(=O)c2ccc(Br)o2)CC1 | i | i | i | i | i | nt | nt
CC1(C)CC(C(=O)Nc2ccccc2)C(=O)O1 (configuration not stated) | i | i | i | nt | i | nt | nt
Cc1cccc(Nc2nc(NCc3ccco3)nc(N)c2[N+](=O)[O-])c1 | i | i | i | i | i | nt | nt
CCS(=O)(=O)c1nc(S(=O)(=O)c2ccc(C)cc2)c(N2CCN(C)CC2)s1 | i | i | i | i | 9.8 | i | i
CC(Sc1nnc2ccccn12)C(=O)Nc1ccc2c(c1)OCCO2 (configuration not stated) | i | i | i | i | i | nt | nt
Cc1[nH]c2ccccc2c1/C=N/Nc1nncn1N | i | i | i | i | 9.9 | i | i
CC(=O)Nc1ccc(N2C(=O)CSC2c2ccc(F)cc2)cc1 (configuration not stated) | i | i | i | i | i | nt | nt
COc1cc2c(c(OC)c1OC)-c1ccc(OC)c(=O)cc1[C@@H](NC(C)=O)CC2 | i | i | i | i | i | nt | nt
CC(=O)N1CC(C)Oc2ccc(S(=O)(=O)Nc3ccc(Cl)cn3)cc21 (configuration not stated) | i | i | i | i | 10 | i | i
CC(=C/C(=O)O)/C(=C/c1ccccc1)C(=O)O | i | i | i | i | 10 | i | i
Cc1nc(NCc2ccccc2)sc1C(=O)Nc1ccccc1 | i | i | i | i | i | nt | nt
O=C(NC1CCC1)C1CCC(=O)N(Cc2ccccc2F)C1 (configuration not stated) | i | i | i | i | i | nt | nt
